According to ChEMBL document CHEMBL1250517, “Synthesis and characterization of novel indole derivatives reveal improved therapeutic agents for treatment of ischemia/reperfusion (I/R) injury” (J Med Chem, 2010):

Columns and labels:
[1] = system: Mus musculus; test: Antiinflammatory activity in Kunming mouse assessed as inhibition of xylene-induced ear edema at 20 mg/kg, po; assay type: functional
[2] = system: Rattus norvegicus; test: Antiinflammatory activity in Wistar rat assessed as inhibition of carrageenan-induced paw edema at 20 mg/kg, po administered prior to carrageenan challenge measured after 1 hrs post carrageenan challenge; assay type: functional
[3] = system: Rattus norvegicus; test: Antiinflammatory activity in Wistar rat assessed as inhibition of carrageenan-induced paw edema at 20 mg/kg, po administered prior to carrageenan challenge measured after 3 hrs post carrageenan challenge; assay type: functional
[4] = system: Rattus norvegicus; test: Antiinflammatory activity in Wistar rat assessed as inhibition of carrageenan-induced paw edema at 20 mg/kg, po administered prior to carrageenan challenge measured after 5 hrs post carrageenan challenge; assay type: functional
[5] = system: Mus musculus; test: Antiinflammatory activity in Kunming mouse assessed as inhibition of xylene-induced ear edema at 10 mg/kg, po; assay type: functional
[6] = system: Mus musculus; test: Antiinflammatory activity in Kunming mouse assessed as inhibition of xylene-induced ear edema at 5 mg/kg, po; assay type: functional
[7] = system: PC-12; test: Antioxidant activity against nitric oxide scavenging activity in rat PC12 cells assessed as cell survival after 14 hrs by MTT assay; assay type: functional, cell-based; conditions: PC-12, 14 h
Method in brief: (§1)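 PC12 cells (rat adrenal medulla pheochromocytoma) are exposed to free radicals. Compound is given either as preincubation before radical exposure or as incubation after exposure. Viability is read by MTT reduction.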

[8] = system: PC-12; test: Antioxidant activity against H2O2 scavenging activity in rat PC12 cells assessed as cell survival after 14 hrs by MTT assay; assay type: functional, cell-based; conditions: PC-12, 14 h; method in brief: as §1
[9] = system: PC-12; test: Antioxidant activity against hydroxyl scavenging activity in rat PC12 cells assessed as cell survival after 14 hrs by MTT assay; assay type: functional, cell-based; conditions: PC-12, 14 h; method in brief: as §1
[10] = system: Rattus norvegicus; test: Antiinflammatory activity against ischemia-reperfused lung tissue edema Wistar rat assessed as ratio of wet tissue weight to dry tissue weight at 20 mg/kg, ip; assay type: functional; conditions: route intraperitoneal
Method in brief: (§2)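 Hind-limb ischemia/reperfusion injury model in rats, with compound at 20 mg/kg. Local injury assessed in skeletal muscle and remote injury in lung. Tissue edema is expressed as wet-to-dry tissue weight ratio. Lipid peroxidation is measured as MDA in plasma and lung, and histology uses H&E-stained sections.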

[11] = system: Rattus norvegicus; test: Antiinflammatory activity in ischemia-reperfused Wistar rat assessed as TNFalpha level at 20 mg/kg, ip (RVb = 123.4 +/- 8.9 pg/mL); assay type: functional; conditions: route intraperitoneal; method in brief: as §2
[12] = system: Rattus norvegicus; test: Antiinflammatory activity in ischemia-reperfused Wistar rat assessed as plasma MDA level at 20 mg/kg, ip (RVb = 3.53 +/- 0.34 nmol/mL); assay type: functional; conditions: route intraperitoneal; method in brief: as §2
[13] = system: Rattus norvegicus; test: Antiinflammatory activity in ischemia-reperfused Wistar rat assessed as lung MDA level at 20 mg/kg, ip measured per gram of tissue (RVb = 72.4 +/- 5.1 nmol); assay type: functional; conditions: route intraperitoneal; method in brief: as §2
[14] = system: Rattus norvegicus; test: Antiinflammatory activity in ischemia-reperfused Wistar rat assessed as MPO level at 20 mg/kg, ip (RVb = 17.3 +/- 0.8 U/g); assay type: functional; conditions: route intraperitoneal; method in brief: as §2
[15] = system: Rattus norvegicus; test: Antiinflammatory activity against ischemia-reperfused muscle tissue edema Wistar rat assessed as ratio of wet tissue weight to dry tissue weight at 20 mg/kg, ip; assay type: functional; conditions: route intraperitoneal; method in brief: as §2

SMILES | inhibition in vivo at 20 mg/kg [1] [%] | inhibition in vivo at 20 mg/kg [2] [%] | inhibition in vivo at 20 mg/kg [3] [%] | inhibition in vivo at 20 mg/kg [4] [%] | inhibition in vivo at 10 mg/kg [5] [%] | inhibition in vivo at 5 mg/kg [6] [%] | EC50 [7] [µM] | EC50 [8] [µM] | EC50 [9] [µM] | Ratio [10] | Activity [11] [pg/mL] | Activity [12] [nmol/mL] | Activity [13] [nmol] | Activity [14] [U/g] | Ratio [15]
C[C@H]1O[C@@H](CC=O)OC[C@H]1NC(=O)Cc1ccccc1 | 21.9 | 18.4 | 17.5 | 12.9 | – | – | – | – | – | – | – | – | – | – | –
COC(C[C@H]1OC[C@@H](NC(=O)Cc2ccccc2)[C@@H](C)O1)OC | 38.1 | 23.6 | 33.3 | 17.1 | – | – | – | – | – | – | – | – | – | – | –
COc1ccc2[nH]c3c(c2c1)CCN[C@@H]3C[C@H]1OC[C@@H](NC(=O)Cc2ccccc2)[C@@H](C)O1 | 66 | 44.7 | 52.4 | 34.3 | 32.3 | 18.1 | > 100 | 86.8 | 79.6 | – | – | – | – | – | –
C[C@H]1O[C@@H](C[C@H]2NCCc3c2[nH]c2ccccc32)OC[C@H]1NC(=O)Cc1ccccc1 | 44.4 | 34.2 | 47.6 | 21.4 | – | – | – | – | – | – | – | – | – | – | –
COC(=O)[C@@H]1Cc2c([nH]c3ccccc23)[C@@H](C[C@H]2OC[C@@H](NC(=O)Cc3ccccc3)[C@@H](C)O2)N1 | 60 | 39.5 | 49.2 | 35.7 | 30.1 | 16.8 | > 100 | 91.6 | 88.1 | – | – | – | – | – | –
COC(=O)[C@@H]1Cc2c([nH]c3ccccc23)[C@H](C[C@H]2OC[C@@H](NC(=O)Cc3ccccc3)[C@@H](C)O2)N1 | 40.6 | 28.9 | 38.1 | 20 | – | – | – | – | – | – | – | – | – | – | –
COc1ccc2[nH]c3c(c2c1)CCN[C@@H]3C[C@H]1OC[C@@H](N)[C@@H](C)O1 | 81.5 | 31.5 | 68.5 | 57.1 | 57.8 | 30.5 | 88.5 | 32.5 | 25.7 | 3.98 | 76.6 | 2.05 | 49.5 | 10.7 | 4.03
C[C@H]1O[C@@H](C[C@H]2NCCc3c2[nH]c2ccccc32)OC[C@H]1N | 50.4 | 21 | 59.7 | 30 | – | – | – | – | – | – | – | – | – | – | –
COC(=O)[C@@H]1Cc2c([nH]c3ccccc23)[C@@H](C[C@H]2OC[C@@H](N)[C@@H](C)O2)N1 | 74.3 | 26.3 | 61.4 | 48.6 | 60 | 35.2 | 96.3 | 45.7 | 50.9 | – | – | – | – | – | –
COC(=O)[C@@H]1Cc2c([nH]c3ccccc23)[C@H](C[C@H]2OC[C@@H](N)[C@@H](C)O2)N1 | 45.1 | 15.8 | 39.7 | 27.1 | – | – | – | – | – | – | – | – | – | – | –
COc1ccc2c(c1)c(CC(=O)O)c(C)n2C(=O)c1ccc(Cl)cc1 [INDOMETHACIN] | – | 47.3 | 65.1 | 54.3 | 73.6 | – | – | – | – | – | – | – | – | – | –
COc1ccc2[nH]cc(CCNC(C)=O)c2c1 [MELATONIN] | – | – | – | – | – | – | – | – | – | 3.55 | 53.6 | 1.75 | 40.6 | 8.6 | 3.21
